We go through 10 compounds from ChEMBL document CHEMBL3091306, “Synthesis, docking and pharmacological evaluation of novel homo- and hetero-bis 3-piperazinylpropylindole derivatives at SERT and 5-HT1A receptor” (Bioorg Med Chem, 2013).

In assay [1] the target is T1, 5-hydroxytryptamine receptor 1A (Homo sapiens, UniProt P08908).
T1 sequence (P08908 whole entry): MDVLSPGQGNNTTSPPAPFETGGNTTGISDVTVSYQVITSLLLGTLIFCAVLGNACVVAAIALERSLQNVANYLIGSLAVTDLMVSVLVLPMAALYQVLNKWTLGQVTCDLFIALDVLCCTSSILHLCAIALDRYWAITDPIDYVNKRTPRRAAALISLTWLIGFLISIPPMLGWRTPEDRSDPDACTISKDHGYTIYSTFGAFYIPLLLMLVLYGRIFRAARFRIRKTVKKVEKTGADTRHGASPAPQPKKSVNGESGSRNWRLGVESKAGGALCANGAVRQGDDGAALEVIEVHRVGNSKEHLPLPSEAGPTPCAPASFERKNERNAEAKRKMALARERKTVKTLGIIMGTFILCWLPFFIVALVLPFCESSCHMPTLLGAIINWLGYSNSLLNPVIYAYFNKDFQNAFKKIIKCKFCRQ
Kind of assay: Displacement of [3H]8-OH-DPAT from human 5-HT1A receptor expressed in HEK293 cells. Format: cell-based. Background: Loss of bound radioactivity is the signal in a displacement assay; it reports binding, not function.

In assay [2] the target is Sodium-dependent serotonin transporter (Rattus norvegicus, UniProt P31652). Kind of assay: Displacement of [3H]paroxetine from SERT in rat cortical membranes after 6 mins by liquid scintillation counting. In kind it is cell membranes. In outline: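 Rat cortical membranes (0.35 mg original wet weight) incubated with 0.2 nM [3H]paroxetine and test compound at 10^-11–10^-4 M in 50 mM Tris–HCl pH 7.7 with 150 mM NaCl, 5 mM KCl, 1.0 ml, 6 min at 25 °C; stopped by rapid filtration through polyethyleneimine-soaked GF/B filters, ice-cold buffer washes.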
Sodium-dependent serotonin transporter, sequence (P31652 whole entry): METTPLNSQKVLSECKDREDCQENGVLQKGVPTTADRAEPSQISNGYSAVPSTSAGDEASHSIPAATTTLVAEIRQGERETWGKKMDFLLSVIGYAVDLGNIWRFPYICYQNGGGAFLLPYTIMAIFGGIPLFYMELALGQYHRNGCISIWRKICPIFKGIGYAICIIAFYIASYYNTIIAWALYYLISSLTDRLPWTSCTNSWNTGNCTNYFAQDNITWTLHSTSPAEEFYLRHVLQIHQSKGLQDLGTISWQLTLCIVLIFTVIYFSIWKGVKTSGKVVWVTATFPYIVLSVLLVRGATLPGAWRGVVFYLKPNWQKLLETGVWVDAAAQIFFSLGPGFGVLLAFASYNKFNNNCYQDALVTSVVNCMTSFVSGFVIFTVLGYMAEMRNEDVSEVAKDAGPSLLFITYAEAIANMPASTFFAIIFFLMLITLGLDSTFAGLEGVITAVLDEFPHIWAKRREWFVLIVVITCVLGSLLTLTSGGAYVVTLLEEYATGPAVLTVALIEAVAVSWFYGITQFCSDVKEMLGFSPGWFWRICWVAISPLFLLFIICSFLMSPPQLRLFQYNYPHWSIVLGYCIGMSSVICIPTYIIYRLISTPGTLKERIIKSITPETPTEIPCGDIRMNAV

As usually defined, the IC50 is the concentration that gives 50% inhibition. Lower therefore signals inhibition by little substance. In the case of `Fc1ccc2[nH]cc(CCCN3CCN(CCCc4c[nH]c5ccc(Br)cc45)CC3)c2c1`, the IC50 in assay [1] is 4900 nM; in assay [2], 61 nM.

Take `COc1ccc2[nH]cc(CCCN3CCN(CCCc4c[nH]c5ccc(F)cc45)CC3)c2c1`: the figures for the IC50 in assay [1] and in assay [2] were 7200 nM and 14 nM, respectively.

For `COc1ccc2[nH]cc(CCCN3CCN(CCCc4c[nH]c5ccc(Br)cc45)CC3)c2c1`, the IC50 in assay [1] was 128 nM; in assay [2], 39 nM.

Turning to `COc1ccc2[nH]cc(CCCN3CCN(CCCc4c[nH]c5ccccc45)CC3)c2c1`, the IC50 in assay [1] worked out at 4500 nM; in assay [2], 43 nM.

For the compound `Fc1ccc2[nH]cc(CCCN3CCN(CCCc4c[nH]c5ccc(F)cc45)CC3)c2c1`, the figures for the IC50 in assay [1] and in assay [2] were 5700 nM and 13 nM, respectively.

Regarding `COc1ccc2[nH]cc(CCCN3CCN(CCCc4c[nH]c5ccc(OC)cc45)CC3)c2c1`, the IC50 worked out at 599 nM in assay [1] and 98 nM in assay [2].

As for `Brc1ccc2[nH]cc(CCCN3CCN(CCCc4c[nH]c5ccccc45)CC3)c2c1`, the IC50 in assay [1] came to 15 nM; in assay [2] it was 137 nM.

As for `Fc1ccc2[nH]cc(CCCN3CCN(CCCc4c[nH]c5ccccc45)CC3)c2c1`, the IC50 turned out to be 16 nM in assay [1] and 26 nM in assay [2].

On to `Brc1ccc2[nH]cc(CCCN3CCN(CCCc4c[nH]c5ccc(Br)cc45)CC3)c2c1`, for which the IC50 worked out at 1200 nM in assay [1] and 87 nM in assay [2].

Turning to `c1ccc2c(CCCN3CCN(CCCc4c[nH]c5ccccc45)CC3)c[nH]c2c1`, the half-inhibitory concentration (IC50) in assay [1] came to 2700 nM; in assay [2], 37 nM.
